Reference: ChEMBL document CHEMBL1765055 (J Med Chem, 2011)
Where “and” joins values, the source holds several entries; their conditions need not be identical. Identical values can stand only once. Non-standard residues stand in square brackets, D forms with d. Residues, ends and D or L forms follow the SMILES beside them. N(4-hydroxyphenethyl)Gly = O=C(O)CNCCc1ccc(O)cc1; Gly(N-4-hydroxybenzyl) = O=C(O)CNCc1ccc(O)cc1; N(1S-Me-propyl)Gly = CC[C@H](C)NCC(=O)O

Legend:
[1] = biological target: T1, Neurotensin receptor type 2 (Homo sapiens, UniProt O95665); experiment: Displacement of [3H]NT from human NTS2 receptor expressed in HEK293 cells; assay type: cell-based
T1 sequence (O95665 whole entry): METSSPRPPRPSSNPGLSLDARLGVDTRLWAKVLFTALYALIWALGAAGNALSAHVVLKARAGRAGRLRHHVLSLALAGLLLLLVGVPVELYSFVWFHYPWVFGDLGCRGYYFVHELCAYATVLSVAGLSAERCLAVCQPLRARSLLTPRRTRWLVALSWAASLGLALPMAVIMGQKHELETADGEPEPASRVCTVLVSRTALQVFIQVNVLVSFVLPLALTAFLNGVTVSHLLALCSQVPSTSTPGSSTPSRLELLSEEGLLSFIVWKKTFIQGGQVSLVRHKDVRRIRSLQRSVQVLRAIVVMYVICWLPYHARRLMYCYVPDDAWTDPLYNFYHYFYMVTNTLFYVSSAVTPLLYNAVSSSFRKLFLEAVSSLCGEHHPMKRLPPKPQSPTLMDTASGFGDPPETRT

[2] = biological target: T2, Neurotensin receptor type 1 (Homo sapiens, UniProt P30989); experiment: Displacement of [3H]neurotensin from human NTS1 receptor expressed in CHO cells; assay type: cell-based
T2 sequence (P30989 whole entry): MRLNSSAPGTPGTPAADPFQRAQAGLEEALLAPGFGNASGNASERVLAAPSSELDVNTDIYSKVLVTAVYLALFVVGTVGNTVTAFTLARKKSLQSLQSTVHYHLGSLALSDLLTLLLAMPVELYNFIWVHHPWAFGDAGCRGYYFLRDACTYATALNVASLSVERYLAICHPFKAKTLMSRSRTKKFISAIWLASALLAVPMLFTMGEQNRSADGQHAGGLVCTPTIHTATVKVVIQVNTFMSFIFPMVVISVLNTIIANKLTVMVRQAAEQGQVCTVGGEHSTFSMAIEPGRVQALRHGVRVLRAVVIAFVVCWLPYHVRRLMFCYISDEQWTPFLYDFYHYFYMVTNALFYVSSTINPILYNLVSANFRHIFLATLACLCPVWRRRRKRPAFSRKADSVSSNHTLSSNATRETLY

[3] = biological target: T1, Neurotensin receptor type 2; experiment: Agonist activity at human NTS2 receptor expressed in HEK293 cells assessed as inhibition of constitutive activity on MAPK-mediated luciferase activity at 3 uM in presence of SR142948A; assay type: functional, cell-based
Method in brief: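 HEK 293 cells transiently expressing hNTS2 plus Elk1 trans-activator/luciferase reporter plasmids were reseeded in 1% FBS medium. They received 3 μM compound together with graded concentrations of the antagonist SR142948A for 24 h at 37 °C. Luciferase luminescence was measured as the readout of constitutive MAPK activity. Mean curves came from 7–11 independent experiments in triplicate.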

[4] = biological target: T1, Neurotensin receptor type 2; experiment: Agonist activity at human NTS2 receptor expressed in HEK293 cells assessed as inhibition of constitutive activity on MAPK-mediated luciferase activity; assay type: functional, cell-based
[5] = species: Homo sapiens; experiment: Selectivity ratio of Ki for human NTS1 to Ki for human NTS2
[6] = biological target: T2, Neurotensin receptor type 1; experiment: Ratio of compound Emax to neurotensin Emax for human NTS1 receptor
[7] = biological target: T1, Neurotensin receptor type 2; experiment: Ratio of compound Emax to neurotensin Emax for human NTS2 receptor

Row | Compound | Ki [1] | Ki [2] | Ratio Ki [5] | other results
1 | CC[C@H](C)N(CC(=O)N[C@@H](CC(C)C)C(=O)O)C(=O)[C@H](Cc1ccc(O)cc1)NC(=O)[C@@H]1CCCN1C(=O)[C@H](CCCCN)NC(=O)[C@@H](N)CCCCN (H-KKPY[N(1S-Me-propyl)Gly]L-OH) | 330 nM and 1200 nM | 3 µM and 3.3 µM | – | –
2 | H-RRPYAL-OH [listing 1 of 2 here] | – | – | 1.6 | –
3 | H-RRAYIL-OH [listing 1 of 2 here] | – | – | 0.41 | –
4 | H-RAPYIL-OH [listing 1 of 2 here] | – | – | 0.46 | –
5 | CC[C@H](C)[C@H](NC(=O)CN(CCc1ccc(OC)cc1)C(=O)[C@@H]1CCCN1C(=O)[C@H](CCCN=C(N)N)NC(=O)[C@@H](N)CCCN=C(N)N)C(=O)N[C@@H](CC(C)C)C(=O)O | 38 nM | – | – | –
6 | H-RRPAIL-OH [listing 1 of 2 here] | – | – | 16 | –
7 | CC[C@H](C)[C@H](NC(=O)CN(Cc1ccc(O)cc1)C(=O)[C@@H]1CCCN1C(=O)[C@H](CCCCN)NC(=O)[C@@H](N)CCCCN)C(=O)N[C@@H](CC(C)C)C(=O)O (H-KKP[Gly(N-4-hydroxybenzyl)]IL-OH) | 1000 nM | 30 µM | 30 | –
8 | H-RAPYIL-OH [listing 2 of 2 here] | 24 nM | 0.011 µM | – | –
9 | H-RRPAIL-OH [listing 2 of 2 here] | 83 nM | 1.3 µM | – | –
10 | CC[C@H](C)[C@H](NC(=O)[C@H](CC1=CC=C(O)CC1)NC(=O)[C@@H]1CCCN1C(=O)[C@H](CCCNC(=N)N)NC(=O)[C@@H](N)CCCNC(=N)N)C(=O)N[C@@H](CC(C)C)C(=O)O | – | – | – | Kd [1]: 1.2 nM
11 | H-RRPYAL-OH [listing 2 of 2 here] | 63 nM | 0.1 µM | – | –
12 | CC[C@H](C)[C@H](NC(=O)[C@H](Cc1ccc(O)cc1)NC(=O)[C@@H]1CCCN1C(=O)CN(CCCCN)C(=O)[C@@H](N)CCCCN)C(=O)N[C@@H](CC(C)C)C(=O)O | 21 nM | – | – | –
13 | H-ARPYIL-OH | 56 nM | 0.0046 µM | 0.082 | –
14 | CC[C@H](C)[C@H](NC(=O)[C@H](Cc1ccc(O)cc1)NC(=O)[C@@H]1CCCN1C(=O)[C@H](CCCNC(=N)N)NC(=O)[C@@H](N)CCCNC(=N)N)C(=O)N[C@@H](C)C(=O)O | 1300 nM | – | – | –
15 | H-RRAYIL-OH [listing 2 of 2 here] | 63 nM | 0.026 µM | – | –
16 | CC[C@H](C)[C@H](NC(=O)CN(CCc1ccccn1)C(=O)[C@@H]1CCCN1C(=O)[C@H](CCCNC(=N)N)NC(=O)[C@@H](N)CCCNC(=N)N)C(=O)N[C@@H](CC(C)C)C(=O)O | 100 nM | – | – | –
17 | CC[C@H](C)[C@H](NC(=O)[C@H](Cc1ccc(O)cc1)NC(=O)[C@@H]1CCCN1C(=O)[C@H](CCCCN)NC(=O)[C@@H](N)CCCCN)C(=O)N(CC(=O)O)CC(C)C | 1600 nM | – | – | –

Continued, in another order:

Row | Ki [1] | Ki [2] | Ratio Ki [5] | Compound | other results
18 | 8.8 nM | – | – | CC[C@H](C)[C@H](NC(=O)CN(CCc1ccc(O)cc1)C(=O)[C@@H]1CCCN1C(=O)[C@H](CCCNC(=N)N)NC(=O)[C@@H](N)CCCNC(=N)N)C(=O)N[C@@H](CC(C)C)C(=O)O | Activity [3]: Dose-dependent effect; EC50 [4]: 480 nM
19 | 20 nM | – | – | CC[C@H](C)[C@H](NC(=O)CN(CCc1ccccc1)C(=O)[C@@H]1CCCN1C(=O)[C@H](CCCN=C(N)N)NC(=O)[C@@H](N)CCCN=C(N)N)C(=O)N[C@@H](CC(C)C)C(=O)O | –
20 | 6.7 nM | 80 µM | 12000 | CC[C@H](C)[C@H](NC(=O)CN(CCc1ccc(O)cc1)C(=O)[C@@H]1CCCN1C(=O)[C@H](CCCCN)NC(=O)[C@@H](N)CCCNC(=N)N)C(=O)N[C@@H](CC(C)C)C(=O)O (H-RKP[N(4-hydroxyphenethyl)Gly]IL-OH) | Emax [6]: 0.07; Emax [7]: 2.6; EC50 [4]: 840 nM
21 | 4.3 nM | 32 µM | 7400 | CC[C@H](C)[C@H](NC(=O)CN(CCc1ccc(O)cc1)C(=O)[C@@H]1CCCN1C(=O)[C@H](CCCCN)NC(=O)[C@@H](N)CCCCN)C(=O)N[C@@H](CC(C)C)C(=O)O (H-KKP[N(4-hydroxyphenethyl)Gly]IL-OH) | Emax [7]: 3.1; EC50 [4]: 590 nM
22 | 6.1 nM | – | – | CC[C@H](C)[C@H](NC(=O)[C@H](Cc1ccc(O)cc1)NC(=O)[C@@H]1CCCN1C(=O)[C@H](CCCCN)NC(=O)[C@@H](N)CCCCN)C(=O)N[C@@H](CC(C)C)C(=O)O | –
23 | 4.4 nM | 8.3 µM | 1900 | CC[C@H](C)[C@H](NC(=O)CN(CCc1ccc(O)cc1)C(=O)[C@@H]1CCCN1C(=O)[C@H](CCCNC(=N)N)NC(=O)[C@@H](N)CCCCN)C(=O)N[C@@H](CC(C)C)C(=O)O (H-KRP[N(4-hydroxyphenethyl)Gly]IL-OH) | Emax [7]: 4.6; EC50 [4]: 690 nM
24 | 0.74 nM | – | – | CC[C@H](C)[C@H](NC(=O)[C@H](Cc1ccc(O)cc1)NC(=O)[C@@H]1CCCN1C(=O)[C@H](CCCCN)NC(=O)CNCCCCN)C(=O)N[C@@H](CC(C)C)C(=O)O | –
